These results are taken from ChEMBL document CHEMBL1143377, “Design, synthesis, and evaluation of potent, nonpeptidic mimetics of second mitochondria-derived activator of caspases” (J Med Chem, 2009).

One may read the IC50 as the concentration at which inhibition is half-maximal. A lower IC50 goes with greater potency in that assay.

Assay [1] concerns MDA-MB-231. Kind of assay: cells. The note with it: Homo sapiens, MDA-MB-231, 96 h.
Assay [2] relates to MDA-MB-231. Kind of assay: Induction of apoptosis in human MDA-MB-231 cells assessed as increase in caspase 3 activation after 24 hrs by Western blotting. Format: functional, cell-based. An outline of the steps:
(§1)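 MDA-MB-231 breast cancer cells were exposed to Smac mimetics for 24 hours. Cell proteins were then probed on Western blots with specific antibodies against cIAP-1, XIAP, cleaved caspase-8, pro- and cleaved caspase-3, and cleaved PARP. GAPDH served as the loading control.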
On the technique in general: Immunoblotting shows a protein as a band on a membrane.

Assay [3] concerns MDA-MB-231. Kind of assay: Induction of apoptosis in human MDA-MB-231 cells assessed as increase in caspase 8 activation after 24 hrs by Western blotting. Format: functional, cell-based. An outline of the steps: as §1
Assay [4] relates to MDA-MB-231. The assay is described as follows: Induction of cIAP1 degradation in human MDA-MB-231 cells after 24 hrs by Western blotting. It is filed as functional, cell-based. An outline of the steps: as §1
Assay [5] has as its system MDA-MB-231. The assay is described as follows: Induction of apoptosis in human MDA-MB-231 cells assessed as PARP cleavage after 24 hrs by Western blotting. Format: functional, cell-based. The method, boiled down: as §1

As for `CN[C@@H](C)C(=O)N[C@H]1C/C=C\C[C@H]2[C@@H](Cc3ccccc3)C[C@@H](C(=O)N[C@@H]3CCCc4ccccc43)N2C1=O`, the IC50 in the assay with MDA-MB-231 [1] turned out to be 26 nM.
Take `CN[C@@H](C)C(=O)N[C@H]1CCCC[C@H]2[C@@H](Cc3ccccc3)C[C@@H](C(=O)N[C@@H]3CCCc4ccccc43)N2C1=O`: the Activity result in the assay on MDA-MB-231 [2], in the assay with MDA-MB-231 [3], in the assay with MDA-MB-231 [4] and in the assay on MDA-MB-231 [5] was “Dose-dependent effect” in each case.
For `CN[C@@H](C)C(=O)N[C@H]1CCCC[C@H]2CC[C@@H](C(=O)NC(c3ccccc3)c3ccccc3)N2C1=O`, the Activity entry in the assay on MDA-MB-231 [2], in the assay with MDA-MB-231 [3], in the assay with MDA-MB-231 [4] and in the assay on MDA-MB-231 [5] was “Dose-dependent effect” each time. Besides, the IC50 in the assay with MDA-MB-231 [1] is 259 nM.
`CN[C@@H](C)C(=O)N[C@H]1CCCC[C@H]2CC[C@@H](C(=O)N[C@@H]3CCCc4ccccc43)N2C1=O`: the Activity result in the assay on MDA-MB-231 [2], in the assay with MDA-MB-231 [3], in the assay with MDA-MB-231 [4] and in the assay on MDA-MB-231 [5] was “Dose-dependent effect” in each case.
